Source: ChEMBL document CHEMBL4513216, “Probing the Open Global Health Chemical Diversity Library for Multistage-Active Starting Points for Next-Generation Antimalarials” (ACS Infect Dis, 2020)

Assay: Toxicity liver stage against HepG2, at 10uM
Format: cell-based
Design: test concentration 10 uM, cell line HepG2-A16-CD81EGFP
Conditions: human, HepG2-A16-CD81EGFP cells; read-out: INHIBITION
Outline: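 Uninfected HepG2-A16-CD81EGFP cells, 3 × 10^3 per well, 1536-well, plated on prespotted compound at 10 μM final, parasite-free screening media added to match infected plates; puromycin 10 μM positive, DMSO 0.5% negative; run in parallel with 48 h PbLuc assay at 37 °C, 5% CO2; viability by CellTiter-Glo luminescence, normalized to controls.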

SMILES | cytotoxicity at 10 µM [%]
CN1C(=O)C2(CC(=O)Nc3[nH]ncc32)c2cc(Cl)ccc21 (stereo not given) | -1.89
COC1CCN(C(=O)Cn2ccc3ccccc32)CC1 | -12.7
O=S(=O)(c1cc(F)cc(F)c1)N1CCC(Oc2ccc(Cl)cn2)CC1 | -4.63
CCC(CNC(=O)OC)(OC)c1ccccc1 (stereo not given) | 1.37
CN1CC[C@@H]2[C@@H]1CCN2Cc1ccc2c(c1)OCO2 | 3.11
CN1CC2(CCCCN2C(=O)c2ccsc2)CC1=O (stereo not given) | 2.73
O=C(NCCc1ccncc1)[C@H]1CC[C@@H]2[C@@H](CCN2C2CCC2)O1 | -2.3
Cn1nnc2c1C(COCC1CC1)CN(C(=O)Cc1ccccn1)C2 (stereo not given) | 13.5
Cc1nc(N2CCN(C(=O)C3CCCC3)CC2)c2c(n1)c(C)nn2C | 6.97
CCn1cc(CN(C)S(=O)(=O)c2ccccc2)cn1 | 11.9
Cc1c(Cl)cccc1N1CC(c2nnc(N)s2)CC1=O (stereo not given) | 7.38
Cc1nn(C)c(C)c1NC(=O)CCn1ncc2ccccc21 | 10.8
COc1ccc(C2=NOC(CO)C2)cc1 (stereo not given) | 11.2
COCC(=O)N1CCN(C)CC(Cc2cc(N(C)C)ncn2)C1 (stereo not given) | -1.79
CC(=O)N1CCCCC[C@@H]2[C@@H]1[C@H](c1cccc(F)c1)CN2C(=O)C1CC1 | 6.75
COc1ccccc1C1(O)CCCN(C(=O)c2csc(C(C)=O)c2)C1 (stereo not given) | -1.41
COc1cccc(CCC2CCCCN2)c1 (stereo not given) | -1.73
Cc1cc(-c2cnc(N3CCNC(=O)C3)nc2-c2ccc(C)o2)on1 | -5.77
CS(=O)(=O)CCC(=O)N1CCC(c2cccc(F)c2)C1 (stereo not given) | 3.71
Cc1cc(NC(=O)CN2CCc3c(nc(C(C)C)n3C)C2)n(C)n1 | -4.94
CCc1ocnc1C(=O)Nc1ccc2ccn(CCN(C)C)c2c1 | 4.81
CC(=O)N1CCC(CCNC(C)Cc2ccc(F)cc2)CC1 (stereo not given) | -11.4
Cc1n[nH]c(C)c1NC(=O)NCc1cc[nH]n1 | -5.18

SMILES | cytotoxicity at 10 µM [%]
O=C(c1ccc2c(c1)[nH]c(=O)n2C1CCCC1)N1CCCSCC1 | -41.2
Cc1ccc(N2CCc3ncnc(C)c3CC2)nn1 | -93.6
CCOCCn1nc(C)cc1C(=O)N(C)Cc1cccc2ncccc12 | 4.2
CCCn1nccc1C(=O)N1CCCC(C(=O)CCc2ccccc2)C1 (stereo not given) | -1.08
O=C(Nc1ccc(F)c(F)c1)N1CCC2(CCC(=O)N(C3CC3)C2)CC1 | -0.381
Cc1ccc(C(=O)N2CCCC(Nc3ccc(F)cc3)C2)cc1 (stereo not given) | -3.53
CCn1nc(C)cc1C(=O)N1CCCN(CCCc2ccccc2)CC1 | -1.45
CN1CCCN(S(=O)(=O)c2cccc(C(=O)N3CCCCCC3)c2)CC1 | -5.9
CCc1nnc(SCC(=O)N2CCc3[nH]nc(C4CCC4)c3C2)o1 | -5.22
Cc1noc(CN(C)CC(c2cccs2)N2CCOCC2)n1 (stereo not given) | -0.524
Cc1cccc(C(CNC(=O)NCc2cc[nH]n2)N2CCOCC2)c1 (stereo not given) | -9.19
CCn1nc2c(cc1=O)CN(Cc1nc(-c3ccco3)no1)CC2 | -3.34
Cn1cc(C2CCCN2Cc2csc(Cc3ccccc3)n2)cn1 (stereo not given) | -1.19
CCN1CCN(C2CCN(Cc3noc(C4CC4)n3)CC2)C1=O | -8.69
COCC(C)NC(=O)c1cc(C)n(-c2cccc(OC)c2)c1C (stereo not given) | -13.9
c1ccc2cc(OCCCN3CCn4c(nnc4C4CC4)C3)ccc2c1 | -11.3
Cc1cnn(CC2CCCCN2C(=O)c2ccc3nncn3c2)c1 (stereo not given) | -8.66
Cc1ccccc1OCCN(C)C(=O)NC(C)c1nncn1C (stereo not given) | -12.5
Cc1ccc(-c2nnc(CN3CCc4nn(C)c(=O)cc4C3)o2)cc1 | -23.4
CN(c1cccnn1)C1CCN(C(=O)Cc2c[nH]c3ccccc23)CC1 | -20.1
O=C(Cc1ccccn1)N1CC[C@]2(C[C@@H](Oc3ncccc3F)CO2)C1 | -5.79
O=C(NCCc1cccnc1)c1nc2c(s1)CCCN2C(=O)C1CC1 | -91.5
